Laboratory results from paper PMC9398498 (Gastric Cancer, 2022).
Where a name gives a salt, the structure may show the parent alone. Read-outs that look alike come from different tables or passages of the source. One block for each compound: values may come before it.

Key:
[1] = system: GIST-T1 and GIST-T1/IMR cells; assay: Transwell chamber invasion assay; format: cell-based; settings: DMS pretreatment and then IM treatment, within 48 h
In short: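 Parental and resistant GIST-T1 cells in RPMI 1640 with 15% FBS (37 °C, 5% CO2) were tested in a transwell chamber. Invasion within 48 h was counted as transmembrane cells.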

GIST-T1 cells = assay: Cell cycle analysis, GIST-T1; format: cell-based; settings: P < 0.01
[2] = system: GIST-T1 and GIST-T1/IMR cells; assay: Longitudinal migration through uncoated Matrigel; format: cell-based; settings: both cell lines
In short: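 Parental and resistant GIST-T1 cells were grown in RPMI 1640 with 15% FBS at 37 °C, 5% CO2. Vertical migration was scored as the number of cells passing through uncoated Matrigel.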

GIST-T1/IMR cells = assay: Cell cycle analysis, GIST-T1/IMR; format: cell-based; settings: DMS with IM vs only IM, P < 0.01
[3] = system: S1P, SPK1 and ABCC1 protein expression; assay: Western blot of SPK1/S1P proteins; format: cell-based; settings: after DMS blockage for 5 h
In short: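 Lysates of parental and resistant GIST-T1 cells were probed with rabbit polyclonal anti-S1P, anti-SPK1 and anti-β-actin antibodies, plus anti-ABCC1. Bands were visualised by enhanced chemiluminescence.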

[4] = system: GIST-T1 and GIST-T1/IMR cells; assay: Cell apoptosis analysis; format: cell-based
SPK1 = SPK1 compared to SPK2; cited from earlier work
[5] = system: GIST-T1 and GIST-T1/IMR cells; assay: Cell scratch assay; format: cell-based; settings: DMS (10 µM, 5 h) pretreatment then IM (20 µM) vs only IM treatment, P < 0.01
[6] = system: GIST-T1 and GIST-T1/IMR cells; assay: Plate colony formation experiment; format: cell-based; settings: P < 0.01
GISTs = settings: cited from earlier work
[7] = Therapeutic drug monitoring; format: in vivo, human; settings: 400 mg/qd; for concentration at 22 h: both, human, plasma, oral, Plasma concentration
In short: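 Patients on oral drug 400 mg once daily for over 1 month (steady state) took the dose at about 12:00. Peripheral venous blood was drawn about 10:00 next morning into anticoagulant tubes and centrifuged at 5000 rpm for 5 min. Plasma was stored at −20 °C, protein-precipitated, centrifuged and injected directly for 2D-LC-UV quantitation.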

[8] = cited from earlier work

SMILES: CCCCCCCCCCCCC/C=C/[C@@H](O)[C@H](CO)N(C)C [DMS, N,N-dimethylsphingosine]
number of transmembrane cells [1]: further reduced dramatically | proportion of G0/G1 phase (GIST-T1 cells; GIST-T1, DMS with IM vs only IM): significantly lower | ability of longitudinal migration ([2]; DMS pretreatment with IM): further block | proportion of G0/G1 phase (GIST-T1/IMR cells): significantly lower | protein levels of S1P, ABCC1 and SPK1 [3]: decreased | apoptosis rate ([4]; after DMS interference vs cells without DMS treatment): significantly higher | inhibitory activity on sphingosine kinases (SPK1): high inhibitory activity on SPK1 compared to SPK2 | scratch healing rate [5]: significantly decreased | Colony formation ability ([6]; DMS pretreatment vs IM intervention's group): further reduced

difference between the highest and lowest IM concentration ([7]; 29 patients): more than 12 fold | concentration at 22 h ([7]; OCT1 1022C > T (rs 2282143) CC, n=22): 1510 ± 842 ng/mL | concentration at 22 h ([7]; OCT1 1022C > T (rs 2282143) TC, n=7): 1750 ± 1090 ng/mL | concentration at 22 h ([7]; OCT1 1222 A > G (rs628031) AA, n=1): 300 ng/mL | concentration at 22 h ([7]; OCT1 1222 A > G (rs628031) AG, n=10): 1820 ± 1010 ng/mL | concentration at 22 h ([7]; OCT1 1222 A > G (rs628031) GG, n=18): 1500 ± 798 ng/mL | concentration at 22 h ([7]; OCT1 1386C > A (rs 622342) AA, n=24): 1580 ± 801 ng/mL | concentration at 22 h ([7]; OCT1 1386C > A (rs 622342) AC, n=5): 1490 ± 1380 ng/mL | concentration at 22 h ([7]; OCT1 1795G > A (rs6935207) AA, n=8): 961 ± 401 ng/mL | concentration at 22 h ([7]; OCT1 1795G > A (rs6935207) AG, n=13): 1860 ± 978 ng/mL | concentration at 22 h ([7]; OCT1 1795G > A (rs6935207) GG, n=8): 1700 ± 890 ng/mL
SMILES: Cc1ccc(NC(=O)c2ccc(CN3CCN(C)CC3)cc2)cc1Nc1nccc(-c2cccnc2)n1 [IM, Imatinib mesylate]
proportion of G0/G1 phase (GIST-T1 cells; exposed to IM vs control): higher proportion | longitudinal migration capacity ([2]; 20 μM of IM for 48 h, P < 0.01): decreased significantly | apoptosis rate ([4]; GIST-T1 cells treated with IM alone vs control, P < 0.01): higher than that of the control group | GISTs patients developing secondary drug resistance (GISTs; after 1–3 years of IM treatment): ~85% | number of colony formation ([6]; IM intervention vs control): significantly less than the control group | pH at which IM tablets dissolve rapidly [8]: ≤ 5.5

SMILES: CNC(=O)c1cc(Oc2ccc(NC(=O)Nc3ccc(Cl)c(C(F)(F)F)c3)c(F)c2)ccn1 [regorafenib]
median PFS (GISTs; use after sunitinib resistance): 4.8 months | objective response rate (GISTs; use after sunitinib resistance): 5.5%

SMILES: CCn1c(=O)c(-c2cc(NC(=O)Nc3ccccc3)c(F)cc2Br)cc2cnc(NC)cc21 [ripretinib]
median PFS (GISTs; phase III trial): 6.3 months | objective response rate (GISTs; phase III trial): 9%

SMILES: CCN(CC)CCNC(=O)c1c(C)[nH]c(/C=C2\C(=O)Nc3ccc(F)cc32)c1C [sunitinib]
median PFS (GISTs; use after IM resistance): 9.9 months | objective response rate (GISTs; use after IM resistance): 5.5%
